pEC50, pIC50: −log10 of the molar value. Values after ≈ are worked out from the molar mass of the structure shown.
Experiments:
[1] = system: B16; assay: Cytotoxicity against mouse B16 cells by MTT assay; format: functional, cell-based
[2] = system: L1210; assay: Cytotoxicity against mouse L1210 cells by MTT assay; format: functional, cell-based
[3] = Solubility of the compound in water by multiscreen solubility; format: physicochemical
Summary of the method: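 Aqueous solubility was measured with a modified Multiscreen Solubility filter-plate protocol. The assay ceiling is 500 µM, and two independent experiments were run.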

[4] = Ratio of EC50 for microtubule depolymerization in […] cells to IC50 for human MDA-MB-435 cells
[5] = Induction of microtubule depolymerization in […] cells for 18 hrs by indirect immunofluorescence microscopic analysis; format: cell-based
Summary of the method: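 Uses A-10 cells, a non-transformed line that arrests in interphase under microtubule-targeting agents. Cells were treated for 18 h and interphase microtubules were visualized by indirect immunofluorescence microscopy, with vehicle-treated controls. Depolymerization was screened at concentrations below 30 µM. For EC50, a range of concentrations was tested, and EC50 is the concentration causing 50% loss of cellular microtubules by microscopy.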

[6] = system: Mus musculus; assay: Toxicity in DBA2 mouse assessed as change in color, weight and size in liver at 75 mg/kg, ip QD administered on alternate days for 17 days measured on day 23 relative to control; format: organism-based; design: dose 75 mg/kg, route intraperitoneal; conditions: in vivo, 408 h
Summary of the method: (§1)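 Healthy female DBA2 mice, 5–7 weeks old, five per group, received 75 mg/kg ip on days 1, 5, 9, 13 and 17. Vehicle was PET (PEG400/ethanol/Tween 80, 6:3:1), 5% glucose and DMSO, with final ethanol 15% and DMSO 10%. Controls received 100 µL vehicle. Body weight was measured every other day. At sacrifice on day 23, blood counts (hematocrit, WBC, granulocytes, platelets) and liver, kidney and spleen appearance and weight were assessed.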

[7] = system: Mus musculus; assay: Toxicity in DBA2 mouse assessed as change in white blood count at 75 mg/kg, ip QD administered on alternate days for 17 days measured on day 23 relative to control; format: organism-based; design: dose 75 mg/kg, route intraperitoneal; conditions: in vivo, 408 h; summary of the method: as §1
[8] = system: Mus musculus; assay: Toxicity in DBA2 mouse assessed as change in platelet count at 75 mg/kg, ip QD administered on alternate days for 17 days measured on day 23 relative to control; format: organism-based; design: dose 75 mg/kg, route intraperitoneal; conditions: in vivo, 408 h; summary of the method: as §1
[9] = system: Mus musculus; assay: Toxicity in DBA2 mouse assessed as change in body weight at 75 mg/kg, ip QD administered on alternate days for 17 days measured on day 23 relative to control; format: organism-based; design: dose 75 mg/kg, route intraperitoneal; conditions: in vivo, 408 h; summary of the method: as §1
[10] = system: Mus musculus; assay: Toxicity in DBA2 mouse assessed as change in hematocrit at 75 mg/kg, ip QD administered on alternate days for 17 days measured on day 23 relative to control; format: organism-based; design: dose 75 mg/kg, route intraperitoneal; conditions: in vivo, 408 h; summary of the method: as §1
[11] = system: Mus musculus; assay: Toxicity in DBA2 mouse assessed as change in color, weight and size in spleen at 75 mg/kg, ip QD administered on alternate days for 17 days measured on day 23 relative to control; format: organism-based; design: dose 75 mg/kg, route intraperitoneal; conditions: in vivo, 408 h; summary of the method: as §1
[12] = system: Mus musculus; assay: Toxicity in DBA2 mouse assessed as change in granulocyte count at 75 mg/kg, ip QD administered on alternate days for 17 days measured on day 23 relative to control; format: organism-based; design: dose 75 mg/kg, route intraperitoneal; conditions: in vivo, 408 h; summary of the method: as §1
[13] = system: Mus musculus; assay: Toxicity in DBA2 mouse assessed as change in color, weight and size in kidney at 75 mg/kg, ip QD administered on alternate days for 17 days measured on day 23 relative to control; format: organism-based; design: dose 75 mg/kg, route intraperitoneal; conditions: in vivo, 408 h; summary of the method: as §1

Row | SMILES | pIC50 [1] | pIC50 [2] | also measured
1 | COc1ccc(OC)c(/C=C(/C(C)=O)c2cc(OC)c(OC)c(OC)c2)c1 | 5.40 | 5.43 | 
2 | COc1ccc(/C=C(/C(C)=O)c2cc(OC)c(OC)c(OC)c2)cc1OC | 4.38 | 4.43 | 
3 | COc1cc(OC)c(/C=C(/C(C)=O)c2cc(OC)c(OC)c(OC)c2)c(OC)c1 | < 4.00 | 5.43 | 
4 | COc1cc(/C=C(/C(C)=O)c2cc(OC)c(OC)c(OC)c2)cc(OC)c1OC | 4.64 | 5.14 | 
5 | COc1ccc(/C=C(/C(C)=O)c2cc(OC)c(OC)c(OC)c2)cc1O[Si](C)(C)C(C)(C)C | 5.29 | 6.74 | 
6 | COc1cc(/C(=C\c2ccc([N+](=O)[O-])cc2)C(C)=O)cc(OC)c1OC | 4.74 | 4.74 | 
7 | COc1cc(/C(=C\c2cccc([N+](=O)[O-])c2)C(C)=O)cc(OC)c1OC | 5.42 | 5.48 | 
8 | COc1cc(/C(=C\c2ccc(Cl)cc2)C(C)=O)cc(OC)c1OC | 5.13 | 5.30 | 
9 | COc1cc(/C(=C\c2cccc(Br)c2)C(C)=O)cc(OC)c1OC | 4.41 | 4.46 | 
10 | COc1cc(/C(=C\c2ccc(Br)cc2)C(C)=O)cc(OC)c1OC | 4.72 | 5.40 | 
11 | COc1cc(/C(=C\c2ccc(C#N)cc2)C(C)=O)cc(OC)c1OC | 4.54 | 5.10 | 
12 | COc1cc(/C(=C\c2ccc(F)cc2)C(C)=O)cc(OC)c1OC | 4.19 | 4.37 | 
13 | COc1ccc(/C=C(/C(C)=O)c2cc(OC)c(OC)c(OC)c2)cc1 | 5.14 | 6.42 | solubility [3]: 319 µM (≈ 109 µg/mL); Ratio [4]: 53; pEC50 [5]: 4.73
14 | COc1ccccc1/C=C(/C(C)=O)c1cc(OC)c(OC)c(OC)c1 | 4.39 | 4.40 | 
15 | COc1cccc(/C=C(/C(C)=O)c2cc(OC)c(OC)c(OC)c2)c1 | 4.51 | 4.41 | 
16 | COc1cc(/C(=C\c2ccc(C)cc2)C(C)=O)cc(OC)c1OC | 5.54 | 6.44 | Activity [6]: Non-toxic; Activity [7]: Non-toxic; Activity [8]: Non-toxic; Activity [9]: Non-toxic; solubility [3]: 443 µM (≈ 145 µg/mL); Activity [10]: Non-toxic; Ratio [4]: 59; Activity [11]: Non-toxic; Activity [12]: Non-toxic; Activity [13]: Non-toxic; pEC50 [5]: 5.25
17 | COc1cc(/C(=C\c2ccccc2)C(C)=O)cc(OC)c1OC | 4.60 | 5.27 | 
18 | COc1cc(/C(=C\c2ccc(Cl)c(Cl)c2)C(C)=O)cc(OC)c1OC | 5.19 | 5.40 | 
19 | COc1ccc(/C=C(/C(C)=O)c2cc(OC)c(OC)c(OC)c2)cc1[N+](=O)[O-] | 5.42 | 5.51 | 

From ChEMBL document CHEMBL1765023, “Acetyl analogs of combretastatin A-4: synthesis and biological studies” (Bioorg Med Chem, 2011)
